Here are results for eight substances from PMC2191018 (The Journal of Experimental Medicine, 1993).

Read-outs that look alike come from different tables or passages of the source.

The target of assay [1] is Kd molecule. Particulars: cited from earlier work.
Assay [2] relates to TCR of biotin-YIPSAEK(IASA)I-specific CTL clones. Particulars: different cell types; cited from earlier work.
Assay [3] has as its target Kd molecule. Kind of assay: Kd photoaffinity labeling on CTL clones. The assay is classed as binding, mouse. To be noted: UV irradiation, Kd immunoprecipitated, SDS-PAGE 10%, reducing. Put shortly: (§1)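 Live CTL clone cells were washed into DMEM with 0.5% FCS and 10 mM Hepes. They were incubated with biotinylated 125I-IASA photoprobe (~2,000 Ci/mmol) plus human β2m, 4-5 h at 37°C in 5% CO2, then UV irradiated at 312 nm for 5 min at 4°C. Cells were lysed in 0.7% NP-40 with leupeptin, PMSF and iodoacetamide. Kd (mAb 20-8-4S) or TCR-α/β (H57-597) was immunoprecipitated and run on 10% reducing SDS-PAGE.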

Another assay relates to CTL clone N9. Kind of assay: 51Cr-release CTL recognition assay, clone N9. The assay is classed as cell-based, mouse. An outline of the steps:
(§2)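 Test peptide derivatives were titrated in threefold dilutions on P815 target cells in a 51Cr-release assay at an E/T ratio of 3:1, run 4 h at 37°C. Specific lysis = 100 × (experimental − spontaneous)/(total − spontaneous). Relative antigenic activity = concentration of the reference photoprobe giving 50% maximal lysis divided by that of the variant.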

For assay [4], the system named is biotin-YIPSAEK(IASA)I-specific CTL clones. Kind of assay: CTL recognition of peptide derivatives, statements over several clones. The assay is classed as cell-based, mouse. Put shortly:
as §2

Assay [5] addresses Kd molecule. To be noted: compared with isomeric IASA-YIPSAEK(biotin)I or the parent derivative; cited from earlier work.
Assay [6] deals with TCR of biotin-YIPSAEK(IASA)I-specific CTL clones. Kind of assay: TCR photoaffinity labeling on living CTL clones. The format is binding, mouse. To be noted: for TCR photoaffinity labeling: 4-5 h 37 C, UV 312 nm 5 min, TCR immunoprecipitated, SDS-PAGE. An outline of the steps: as §1
The test system of the next assay is N9 TCR / Kd molecule. Kind of assay: Inhibition of N9 TCR photoaffinity labeling by competitor peptides and mAbs. To be noted: competitor peptide at 300-fold molar excess; N9 cells; SDS-PAGE 10%, nonreducing. The assay is classed as binding, mouse.

Take IASA-YIPSAEK(biotin)I: the Kd photoaffinity labeling result on Kd molecule [1] is recorded as “selectively labeled the Kd molecules”. Also, the TCR photoaffinity labeling entry in assay [2] is “failsto label”.

On to “lZSlASA-YIPSAEK(biotin)I [125IASA-YIPSAEK(biotin)I]”, for which the Kd photoaffinity labeling entry at Kd molecule [3] (clone N1) is listed as “slightly reduced”; on Kd molecule [3] (clone N4), “efficient”; at Kd molecule [3] (clone N6), “efficient”; at Kd molecule [3] (clone N9), “efficient”; on Kd molecule [3] (clone N11), “slightly reduced”; at Kd molecule [3] (clone O1) it was “efficient”.

Take “biotin-YIPSAEK (4-azido benzoic acid [ABA]I [biotin-YIPSAEK(ABA)I]”: the “efficiency of recognition relative to the original photoprobe” value in the assay on CTL clone N9 (clone N9, versus biotin-YIPSAEK(IASA)I) was “about 50 times”.

Take biotin-YIPSAEK(ASA)I: in assay [4] (the other four clones, versus biotin-YIPSAEK(IASA)I), the “improvement of recognition on removal of the iodine from the IASA group” value is given as 6-12 fold.

On to biotin-YIPSAEK(IASA)I, for which, at Kd molecule [1], the Kd photoaffinity labeling result is reported as “could not”. Besides, on Kd molecule [5], the “binding to Kd molecules” value is given as “bound equally efficiently”. Also, in assay [4] (additional clone 08, data not shown), the “recognition by clone O8” value was “recognized”.

On to biotin-YIPSAEK(125IASA)I, for which the TCR photoaffinity labeling entry was “No significant TCR labeling” in assay [6] (clone N1); “showed TCR photoaffinity labeling” in assay [6] (clone N4); “showed TCR photoaffinity labeling” in assay [6] (clone N9); “showed TCR photoaffinity labeling” in assay [6] (clone N11); “No significant TCR labeling” in assay [6] (clone O1); “No significant TCR labeling” in assay [6] (clone O7). Also, the TCR photoaffinity labeling entry in assay [6] (clone O11) is “No significant TCR labeling”. The “photoaffinity-labeled TCR chain” value in assay [6] (clone N9, two-dimensional gel electrophoresis) was “labeled both chains”.

With biotin-YIPSAEK(BA)I, the “recognition by clone N9 compared with the original conjugate” value in the assay with CTL clone N9 (clone N9, only clone among the eight to recognize this variant) is given as “as efficientlyas the original”.

Regarding YIPSAEKI [PbCS 253-260], the “effect on N9 TCR labeling by biotin-YIPSAEK(125IASA)I” value with N9 TCR / Kd molecule was “abolished”.
